In ChEMBL document CHEMBL1158347, “Substituted quinazolines, part 3. Synthesis, in vitro antitumor activity and molecular modeling study of certain 2-thieno-4(3H)-quinazolinone analogs” (2009):

What was measured:
Type in all cases: functional
[1] = Growth inhibition of human ovarian cancer cells after 48 hrs; conditions: Cancer cell lines
How it was run: (§1)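 NCI in vitro disease-oriented human tumor cell line screen. Compounds passing a one-dose primary assay (MCF-7, NCI-H460, SF-268; pass = growth of any line reduced to 32% or less) were tested on the 60-line panel over a 5-log dose range. Compounds were dissolved in DMSO, with under 1% DMSO in final dilutions, and tested in duplicate at 6×10^4 cells/ml. Cells were incubated at 37 °C in 5% CO2 for 48 h, then diluted 10-fold in saline and counted with a Coulter counter, with counts corrected for dilution. Controls held PBS/DMSO at identical dilutions. GI50 was reported per line and as subpanel/full-panel mean-graph midpoint.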

[2] = Growth inhibition of human breast cancer cells after 48 hrs; conditions: Cancer cell lines; how it was run: as §1
SF-539 = experiment: Growth inhibition of human SF539 cells after 48 hrs; conditions: SF-539, 48 h; for CC50: read-out: LC50 (the source's name); how it was run: as §1
CCRF-CEM = experiment: Growth inhibition of human CCRF-CEM cells after 48 hrs; conditions: for CC50: read-out: LC50 (the source's name); how it was run: as §1
T47D = experiment: Growth inhibition of human T47D cells after 48 hrs; how it was run: as §1
HL-60(TB) = experiment: Growth inhibition of human HL-60(TB) cells after 48 hrs; conditions: HL-60, 48 h; for CC50: read-out: LC50 (the source's name)
How it was run: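 NCI 60-cell-line screen over a 5-log dose range. Compounds were dissolved in DMSO, final DMSO under 1%. Duplicate wells were seeded at 6×10^4 cells/ml, with PBS/DMSO vehicle controls at identical dilutions. Cells were incubated 48 h at 37 °C in humidified 5% CO2, diluted 10-fold in saline, and counted by Coulter counter with dilution correction. GI50 read-out.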

NSCLC = experiment: Growth inhibition of human NSCLC cells after 48 hrs; how it was run: as §1
MCF7 = experiment: Growth inhibition of human MCF7 cells after 48 hrs; conditions: MCF7, 48 h; for CC50: read-out: LC50 (the source's name); how it was run: as §1
SK-MEL-2 = experiment: Growth inhibition of human SK-MEL-2 cells after 48 hrs; conditions: SK-MEL-2, 48 h; how it was run: as §1
[3] = Growth inhibition of human melanoma cells after 48 hrs; conditions: Melanoma cell; how it was run: as §1
[4] = Growth inhibition of human CNS cancer cells after 48 hrs; conditions: Cancer cell lines; how it was run: as §1
K562 = experiment: Growth inhibition of human K562 cells after 48 hrs; conditions: K562, 48 h; how it was run: as §1
[5] = Growth inhibition of human renal cancer cells after 48 hrs; conditions: Cancer cell lines; how it was run: as §1
[6] = Growth inhibition of human Colon cancer cells after 48 hrs; conditions: Cancer cell lines; how it was run: as §1
RPMI-8226 = experiment: Growth inhibition of human RPMI8226 cells after 48 hrs; conditions: RPMI-8226, 48 h; for CC50: read-out: LC50 (the source's name); how it was run: as §1
UACC-257 = experiment: Growth inhibition of human UACC257 cells after 48 hrs; conditions: UACC-257, 48 h; how it was run: as §1
[7] = Growth inhibition of human prostate cancer cells after 48 hrs; conditions: Cancer cell lines; for CC50: read-out: LC50 (the source's name); how it was run: as §1
[8] = Growth inhibition of human leukemia cells after 48 hrs; conditions: Leukemia cell; how it was run: as §1
[9] = read-out: LC50 (the source's name)

`O=S(=O)(Nc1nccs1)c1ccc(Nc2nc(-c3cccs3)nc3ccc(I)cc23)cc1` showed a GI50 [1] of 25.8 µM, a TGI [1] of 68.9 µM and a GI50 [2] of 25.9 µM. It also gave a TGI [2] of 74.9 µM, a GI50 (SF-539) of 32 µM and a TGI (SF-539) of 60 µM. The CC50 (SF-539) was > 100 µM, the GI50 (CCRF-CEM) was 2 µM and the TGI (CCRF-CEM) was 4 µM. For the same compound, the CC50 (CCRF-CEM) was 9 µM, the GI50 (T47D) was 15 µM and the LC50 (T47D) was > 100 µM. The TGI (T47D) was 51 µM, the GI50 (HL-60(TB)) was 32 µM and the TGI (HL-60(TB)) was 80 µM. The CC50 (HL-60(TB)) was > 100 µM, the GI50 (NSCLC) was 23.3 µM and the LC50 (concentration killing 50% of cells) (NSCLC) was 92.4 µM. For the same compound, the TGI (NSCLC) was 65.2 µM, the GI50 (MCF7) was 26 µM and the TGI (MCF7) was > 100 µM. For the same compound, the CC50 (MCF7) was > 100 µM, the GI50 (SK-MEL-2) was 22 µM and the LC50 (SK-MEL-2) was > 100 µM. It also gave a TGI (SK-MEL-2) of 47 µM, a GI50 [3] of 18.9 µM and an LC50 (lethal concentration 50%) [3] of 92.1 µM. The TGI [3] was 45.5 µM, the GI50 [4] was 27.7 µM and the TGI [4] was 68.3 µM. The GI50 (K562) was 38 µM, the LC50 (concentration killing 50% of cells) (K562) was > 100 µM and the TGI (K562) was > 100 µM. The GI50 [5] was 28.3 µM, the TGI [5] was 79.6 µM and the GI50 [6] was 24.3 µM. For the same compound, the LC50 [6] was 87.3 µM, the TGI [6] was 61.1 µM and the GI50 (RPMI-8226) was 1 µM. It also gave a TGI (RPMI-8226) of 3 µM, a CC50 (RPMI-8226) of 8 µM and a GI50 (UACC-257) of 0.04 µM. The LC50 (UACC-257) was 95 µM, the TGI (UACC-257) was 28 µM and the GI50 [7] was 13.9 µM. For the same compound, the TGI [7] was 35.9 µM, the CC50 [7] was 73 µM and the GI50 [8] was 21.7 µM. It also gave a TGI [8] of 59.2 µM and a CC50 [8, 9] of 69.4 µM.
Compound `NS(=O)(=O)c1ccc(CNc2nc(-c3cccs3)nc3ccc(I)cc23)cc1` has a GI50 [1] of 15.7 µM, an LC50 [1] of 89.1 µM and a TGI [1] of 42.6 µM. For the same compound, the GI50 [2] was 12.3 µM, the LC50 [2] was 80.8 µM and the TGI [2] was 32.1 µM. For the same compound, the GI50 (SF-539) was 11 µM, the TGI (SF-539) was 31 µM and the CC50 (SF-539) was 85 µM. The GI50 (CCRF-CEM) was 22 µM, the TGI (CCRF-CEM) was 60 µM and the CC50 (CCRF-CEM) was > 100 µM. For the same compound, the GI50 (T47D) was 0.2 µM, the LC50 (T47D) was 82 µM and the TGI (T47D) was 18 µM. The GI50 (HL-60(TB)) was 30 µM, the TGI (HL-60(TB)) was > 100 µM and the CC50 (HL-60(TB)) was > 100 µM. It also gave a GI50 (NSCLC) of 14.7 µM, an LC50 (concentration killing 50% of cells) (NSCLC) of 82.2 µM and a TGI (NSCLC) of 37 µM. For the same compound, the GI50 (MCF7) was 0.6 µM, the TGI (MCF7) was 16 µM and the CC50 (MCF7) was > 100 µM. It also gave a GI50 (SK-MEL-2) of 18 µM, an LC50 (SK-MEL-2) of 61 µM and a TGI (SK-MEL-2) of 33 µM. The GI50 [3] was 16 µM, the LC50 (lethal concentration 50%) [3] was 58.3 µM and the TGI [3] was 30.5 µM. For the same compound, the GI50 [4] was 18.2 µM, the TGI [4] was 42.4 µM and the CC50 [4, 9] was 89 µM. For the same compound, the GI50 (K562) was 37 µM, the LC50 (concentration killing 50% of cells) (K562) was > 100 µM and the TGI (K562) was > 100 µM. The GI50 [5] was 13.6 µM, the TGI [5] was 36.1 µM and the CC50 [5, 9] was 88.1 µM. For the same compound, the GI50 [6] was 16.7 µM, the LC50 [6] was 66.4 µM and the TGI [6] was 37.3 µM. For the same compound, the GI50 (RPMI-8226) was 19 µM, the TGI (RPMI-8226) was 50 µM and the CC50 (RPMI-8226) was > 100 µM. It also gave a GI50 (UACC-257) of 14 µM, an LC50 (UACC-257) of 54 µM and a TGI (UACC-257) of 28 µM. The GI50 [7] was 17.1 µM, the TGI [7] was 41.8 µM and the CC50 [7] was 80.8 µM. The GI50 [8] was 23.9 µM and the TGI [8] was 72.3 µM.
